Assays:
[1] = molecular target: T1, Inosine-5'-monophosphate dehydrogenase (Escherichia coli K-12, UniProt P0ADG7); assay: Ability to inhibit Inosine-5'-monophosphate dehydrogenase isolated from Escherichia coli; conditions: read-out: I50
T1 sequence (P0ADG7 whole entry): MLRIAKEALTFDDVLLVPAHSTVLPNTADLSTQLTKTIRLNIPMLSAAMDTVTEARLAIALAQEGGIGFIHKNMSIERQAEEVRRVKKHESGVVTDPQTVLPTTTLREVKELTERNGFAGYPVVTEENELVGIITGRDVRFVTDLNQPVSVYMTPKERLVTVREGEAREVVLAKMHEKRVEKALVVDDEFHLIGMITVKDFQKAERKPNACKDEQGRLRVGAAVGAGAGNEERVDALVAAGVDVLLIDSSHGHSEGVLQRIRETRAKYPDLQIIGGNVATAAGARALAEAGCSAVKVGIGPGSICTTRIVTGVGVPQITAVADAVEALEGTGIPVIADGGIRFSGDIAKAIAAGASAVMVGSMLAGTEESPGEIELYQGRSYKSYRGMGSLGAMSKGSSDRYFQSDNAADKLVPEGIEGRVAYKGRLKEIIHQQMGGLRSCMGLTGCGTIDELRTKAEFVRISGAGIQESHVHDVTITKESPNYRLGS
In short: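 Crude E. coli IMP dehydrogenase (0–40% ammonium sulfate precipitate) in 0.05 M Tris pH 8.5 with 33.4 mM KCl, 1.5 mM glutathione, 0.8 mM NAD+ and 0.002 unit enzyme, run at 25 °C. NADH rise at 340 nm gave initial rates. I50 was read graphically at 50 µM IMP, with inhibitor levels bracketing 50%; duplicates agreed within 20%. Ki came from a competitive-equation fit over 10–75 µM IMP.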

[2] = molecular target: IMP dehydrogenase (Escherichia coli); assay: Ability to inhibit Inosine-5'-monophosphate dehydrogenase isolated from Escherichia coli

Row | SMILES | IC50 [1] [µM] | Ki [2] [µM]
1 | CCCCCCCCCCc1nc(O)c2ncn(C3O[C@@H](COP(=O)(O)O)[C@H](O)[C@@H]3O)c2n1 (some centres undefined) | 150 | –
2 | CCCc1nc(O)c2ncn(C3O[C@@H](COP(=O)(O)O)[C@H](O)[C@@H]3O)c2n1 (some centres undefined) | – | 190
3 | COc1ccc(-c2nc(O)c3ncn(C4O[C@@H](COP(=O)(O)O)[C@H](O)[C@@H]4O)c3n2)cc1 (some centres undefined) | 810 | –
4 | O=P(O)(O)OC[C@@H]1OC(n2cnc3c(O)nc(SCc4ccccc4Cl)nc32)[C@@H](O)[C@H]1O (some centres undefined) | 72 | –
5 | COc1nc(O)c2ncn(C3O[C@@H](COP(=O)(O)O)[C@H](O)[C@@H]3O)c2n1 (some centres undefined) | – | 46
6 | O=P(O)(O)OC[C@@H]1OC(n2cnc3c(O)nc(Cc4ccccc4)nc32)[C@@H](O)[C@H]1O (some centres undefined) | 770 | –
7 | O=P(O)(O)OC[C@@H]1OC(n2cnc3c(O)nc(Cl)nc32)[C@@H](O)[C@H]1O (some centres undefined) | – | 120
8 | CCCCCCCCCc1nc(O)c2ncn(C3O[C@@H](COP(=O)(O)O)[C@H](O)[C@@H]3O)c2n1 (some centres undefined) | 160 | –
9 | CCCCCCCCc1nc(O)c2ncn(C3O[C@@H](COP(=O)(O)O)[C@H](O)[C@@H]3O)c2n1 (some centres undefined) | 680 | –
10 | O=P(O)(O)OC[C@@H]1OC(n2cnc3c(O)nc(-c4cccnc4)nc32)[C@@H](O)[C@H]1O (some centres undefined) | > 1000 | –
11 | O=P(O)(O)OC[C@@H]1OC(n2cnc3c(O)nc(-c4ccccc4)nc32)[C@@H](O)[C@H]1O (some centres undefined) | > 1000 | –
12 | O=P(O)(O)OC[C@@H]1OC(n2cnc3c(O)nc(/C=C/c4ccccc4)nc32)[C@@H](O)[C@H]1O (some centres undefined) | 69 | –
13 | O=[N+]([O-])c1ccc(CSc2nc(O)c3ncn(C4O[C@@H](COP(=O)(O)O)[C@H](O)[C@@H]4O)c3n2)cc1 (some centres undefined) | 56 | –
14 | Cc1nc(O)c2ncn(C3O[C@@H](COP(=O)(O)O)[C@H](O)[C@@H]3O)c2n1 (some centres undefined) | – | 600
15 | CCCCCCCc1nc(O)c2ncn(C3O[C@@H](COP(=O)(O)O)[C@H](O)[C@@H]3O)c2n1 (some centres undefined) | 270 | –
16 | O=[N+]([O-])c1cccc(CSc2nc(O)c3ncn(C4O[C@@H](COP(=O)(O)O)[C@H](O)[C@@H]4O)c3n2)c1 (some centres undefined) | 33 | –
17 | O=[N+]([O-])c1cc(CSc2nc(O)c3ncn(C4O[C@@H](COP(=O)(O)O)[C@H](O)[C@@H]4O)c3n2)cc([N+](=O)[O-])c1 (some centres undefined) | 85 | –
18 | CCCCCCc1nc(O)c2ncn(C3O[C@@H](COP(=O)(O)O)[C@H](O)[C@@H]3O)c2n1 (some centres undefined) | 580 | –
19 | O=P(O)(O)OC[C@@H]1OC(n2cnc3c(O)nc(Cc4cccnc4)nc32)[C@@H](O)[C@H]1O (some centres undefined) | 430 | –

From ChEMBL document CHEMBL1122630, “Inhibitors of inosinic acid dehydrogenase. 2-Substituted inosinic acids” (J Med Chem, 1984)
